The record followed here is ChEMBL document CHEMBL4622996, “Discovery of Vixotrigine: A Novel Use-Dependent Sodium Channel Blocker for the Treatment of Trigeminal Neuralgia” (ACS Med Chem Lett, 2020).

Data set [1] in a line: Half life in monkey at 0.5 mg/kg, iv. The data set is classed as ADME, organism-based, Macaca mulatta. To be noted: rhesus monkey, in vivo.
Data set [2] in a line: Volume of distribution in steady state in monkey at 0.5 mg/kg, iv. In kind it is ADME, organism-based, Macaca mulatta. To be noted: rhesus monkey, in vivo, read-out: Vdss.
Data set [3] can be described thus: Oral bioavailability in dog at 3 mg/kg. The data set is classed as ADME, organism-based, Canis lupus familiaris. The settings on record: in vivo.
Data set [4] deals with Rattus norvegicus. Nature of the data set: Antiinflammatory activity in complete Freund's adjuvant-induced knee joint rat model of subchronic inflammation assessed as inhibition of CFA-induced hypersensitivity to pain at 1 mg/kg, BID. In kind it is functional, organism-based. The procedure, abridged: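 CFA-induced knee joint model of subchronic inflammation; oral 1 mg/kg BID over a 5-day dosing period; reversal of hypersensitivity compared against celecoxib.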

The test system of data set [5] is Rattus norvegicus. As to the kind of experiment: Antiinflammatory activity in complete Freund's adjuvant-induced rat model assessed as inhibition of CFA-induced hypersensitivity to pain administered orally at a single dose. In kind it is functional. The settings on record: po.
In data set [6] the test system is Rattus norvegicus. As to the kind of experiment: Antinociceptive activity in rat model of chronic constriction injury-induced neuropathic pain assessed as inhibition of mechanical allodynia at 0.5 to 5 mg/kg, po BID administered 22 days post surgery and measured after 6 to 8 days. In kind it is functional, organism-based. The procedure, abridged:
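Chronic constriction injury neuropathic pain model in rat; oral dosing at 0.5 or 5 mg/kg BID starting day 22; mechanical allodynia read after 6 and 8 days of dosing; gabapentin 30 mg/kg po BID as positive control. Free plasma levels sampled on day 8, 0.5 h postdose.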

Data set [7] can be described thus: Oral bioavailability in rat at 3 mg/kg. The settings on record: in vivo. The data set is classed as ADME, organism-based.
For data set [8], the target named is Sodium channel protein type 3 subunit alpha (Homo sapiens, UniProt Q9NY46). Nature of the data set: Inhibition of Nav1.3 (unknown origin) expressed in HEK293 cells assessed as inhibition of sodium current incubated for 3 to 3.5 mins by electrophysiology assay. The data set is classed as cell-based. The procedure, abridged:
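HEK293 cells stably expressing NaV1.3, grown in DMEM-F12 with 10% FBS at 37 °C, dissociated at 50–70% confluency; IonWorksHT planar patch clamp at 21–23 °C, amphotericin perforated access; intracellular K-gluconate 100, KCl 40, MgCl2 3.2, EGTA 3, HEPES 5 mM, pH 7.3.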

Data set [9] can be described thus: Aqueous solubility of compound in HCl salt : water. The data set is classed as physicochemical.
Data set [10] can be described thus: Aqueous solubility of the compound in FeSSIF. In kind it is physicochemical.
The target in a further data set is T1, Cytochrome P450 2A6 (Homo sapiens, UniProt P11509).
T1 sequence (P11509 whole entry): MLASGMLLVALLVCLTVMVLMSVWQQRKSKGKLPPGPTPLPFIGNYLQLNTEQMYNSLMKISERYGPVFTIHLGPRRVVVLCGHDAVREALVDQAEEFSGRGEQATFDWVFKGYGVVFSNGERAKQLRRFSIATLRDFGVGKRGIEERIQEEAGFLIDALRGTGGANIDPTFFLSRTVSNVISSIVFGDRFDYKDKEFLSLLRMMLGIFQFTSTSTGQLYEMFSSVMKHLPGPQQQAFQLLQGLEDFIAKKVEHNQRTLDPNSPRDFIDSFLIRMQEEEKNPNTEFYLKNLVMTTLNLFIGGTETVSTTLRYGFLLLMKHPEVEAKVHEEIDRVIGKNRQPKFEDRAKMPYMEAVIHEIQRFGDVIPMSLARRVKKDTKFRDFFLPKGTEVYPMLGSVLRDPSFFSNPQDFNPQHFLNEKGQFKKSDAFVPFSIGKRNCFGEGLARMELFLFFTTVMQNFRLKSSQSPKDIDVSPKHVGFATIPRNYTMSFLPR
As to the kind of experiment: Inhibition of CYP2A6 (unknown origin). The data set is classed as ADME.

The next data set addresses T2, Cytochrome P450 2B6 (Homo sapiens, UniProt P20813).
T2 sequence (P20813 whole entry): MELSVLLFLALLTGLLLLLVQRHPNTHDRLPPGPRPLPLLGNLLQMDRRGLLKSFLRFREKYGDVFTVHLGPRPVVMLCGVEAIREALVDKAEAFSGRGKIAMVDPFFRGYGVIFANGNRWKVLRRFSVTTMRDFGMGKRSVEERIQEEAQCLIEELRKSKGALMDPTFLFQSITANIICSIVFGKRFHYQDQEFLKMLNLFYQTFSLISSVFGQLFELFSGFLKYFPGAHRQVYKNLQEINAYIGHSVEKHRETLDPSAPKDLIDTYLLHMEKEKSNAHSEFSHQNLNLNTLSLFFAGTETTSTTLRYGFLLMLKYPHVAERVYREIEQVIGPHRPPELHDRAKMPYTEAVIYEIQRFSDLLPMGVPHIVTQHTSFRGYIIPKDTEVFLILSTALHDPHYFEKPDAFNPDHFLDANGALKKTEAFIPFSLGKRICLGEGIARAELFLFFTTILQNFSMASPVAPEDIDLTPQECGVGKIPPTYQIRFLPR
As to the kind of experiment: Inhibition of CYP2B6 (unknown origin). In kind it is ADME.

The target in data set [11] is T3, Amine oxidase [flavin-containing] A (Homo sapiens, UniProt P21397).
T3 sequence (P21397 whole entry): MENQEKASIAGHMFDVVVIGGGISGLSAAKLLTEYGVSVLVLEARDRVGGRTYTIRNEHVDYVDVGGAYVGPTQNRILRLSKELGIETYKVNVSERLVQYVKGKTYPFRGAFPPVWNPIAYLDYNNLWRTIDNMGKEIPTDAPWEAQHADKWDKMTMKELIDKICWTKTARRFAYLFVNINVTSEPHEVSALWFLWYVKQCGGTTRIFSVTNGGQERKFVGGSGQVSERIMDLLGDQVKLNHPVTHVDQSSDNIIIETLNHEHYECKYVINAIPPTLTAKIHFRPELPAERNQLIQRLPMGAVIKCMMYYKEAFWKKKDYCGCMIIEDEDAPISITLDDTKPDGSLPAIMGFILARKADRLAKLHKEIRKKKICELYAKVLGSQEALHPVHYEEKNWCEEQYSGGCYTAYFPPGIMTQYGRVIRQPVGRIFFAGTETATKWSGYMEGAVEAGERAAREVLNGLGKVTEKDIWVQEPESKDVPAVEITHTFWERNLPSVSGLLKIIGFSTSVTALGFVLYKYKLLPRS
Nature of the data set: Inhibition of MAO-A (unknown origin).

The target of data set [12] is T4, Amine oxidase [flavin-containing] B (Homo sapiens, UniProt P27338).
T4 sequence (P27338 whole entry): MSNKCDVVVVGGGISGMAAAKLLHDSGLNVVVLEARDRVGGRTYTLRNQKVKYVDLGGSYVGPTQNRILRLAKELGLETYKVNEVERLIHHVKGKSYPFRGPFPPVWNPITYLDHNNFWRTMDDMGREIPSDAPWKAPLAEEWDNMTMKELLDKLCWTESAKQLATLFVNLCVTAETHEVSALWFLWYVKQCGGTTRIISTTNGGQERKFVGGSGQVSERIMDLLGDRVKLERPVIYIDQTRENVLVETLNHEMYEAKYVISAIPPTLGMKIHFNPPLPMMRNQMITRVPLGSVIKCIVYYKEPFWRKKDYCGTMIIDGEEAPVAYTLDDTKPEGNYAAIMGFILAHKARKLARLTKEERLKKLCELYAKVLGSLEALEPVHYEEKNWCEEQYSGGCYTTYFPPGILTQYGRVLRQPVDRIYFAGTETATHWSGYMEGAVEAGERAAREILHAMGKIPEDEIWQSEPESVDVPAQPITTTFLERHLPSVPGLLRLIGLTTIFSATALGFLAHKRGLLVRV
As to the kind of experiment: Inhibition of MAO-B (unknown origin). The procedure, abridged:
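MAO-B inhibition measured in human liver microsomes, reported as pIC50.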

Activity calls are given as the source filed them. Where only a bound is given, the exact number is not on record here.

Sequence of Sodium channel protein type 3 subunit alpha (Q9NY46 whole entry): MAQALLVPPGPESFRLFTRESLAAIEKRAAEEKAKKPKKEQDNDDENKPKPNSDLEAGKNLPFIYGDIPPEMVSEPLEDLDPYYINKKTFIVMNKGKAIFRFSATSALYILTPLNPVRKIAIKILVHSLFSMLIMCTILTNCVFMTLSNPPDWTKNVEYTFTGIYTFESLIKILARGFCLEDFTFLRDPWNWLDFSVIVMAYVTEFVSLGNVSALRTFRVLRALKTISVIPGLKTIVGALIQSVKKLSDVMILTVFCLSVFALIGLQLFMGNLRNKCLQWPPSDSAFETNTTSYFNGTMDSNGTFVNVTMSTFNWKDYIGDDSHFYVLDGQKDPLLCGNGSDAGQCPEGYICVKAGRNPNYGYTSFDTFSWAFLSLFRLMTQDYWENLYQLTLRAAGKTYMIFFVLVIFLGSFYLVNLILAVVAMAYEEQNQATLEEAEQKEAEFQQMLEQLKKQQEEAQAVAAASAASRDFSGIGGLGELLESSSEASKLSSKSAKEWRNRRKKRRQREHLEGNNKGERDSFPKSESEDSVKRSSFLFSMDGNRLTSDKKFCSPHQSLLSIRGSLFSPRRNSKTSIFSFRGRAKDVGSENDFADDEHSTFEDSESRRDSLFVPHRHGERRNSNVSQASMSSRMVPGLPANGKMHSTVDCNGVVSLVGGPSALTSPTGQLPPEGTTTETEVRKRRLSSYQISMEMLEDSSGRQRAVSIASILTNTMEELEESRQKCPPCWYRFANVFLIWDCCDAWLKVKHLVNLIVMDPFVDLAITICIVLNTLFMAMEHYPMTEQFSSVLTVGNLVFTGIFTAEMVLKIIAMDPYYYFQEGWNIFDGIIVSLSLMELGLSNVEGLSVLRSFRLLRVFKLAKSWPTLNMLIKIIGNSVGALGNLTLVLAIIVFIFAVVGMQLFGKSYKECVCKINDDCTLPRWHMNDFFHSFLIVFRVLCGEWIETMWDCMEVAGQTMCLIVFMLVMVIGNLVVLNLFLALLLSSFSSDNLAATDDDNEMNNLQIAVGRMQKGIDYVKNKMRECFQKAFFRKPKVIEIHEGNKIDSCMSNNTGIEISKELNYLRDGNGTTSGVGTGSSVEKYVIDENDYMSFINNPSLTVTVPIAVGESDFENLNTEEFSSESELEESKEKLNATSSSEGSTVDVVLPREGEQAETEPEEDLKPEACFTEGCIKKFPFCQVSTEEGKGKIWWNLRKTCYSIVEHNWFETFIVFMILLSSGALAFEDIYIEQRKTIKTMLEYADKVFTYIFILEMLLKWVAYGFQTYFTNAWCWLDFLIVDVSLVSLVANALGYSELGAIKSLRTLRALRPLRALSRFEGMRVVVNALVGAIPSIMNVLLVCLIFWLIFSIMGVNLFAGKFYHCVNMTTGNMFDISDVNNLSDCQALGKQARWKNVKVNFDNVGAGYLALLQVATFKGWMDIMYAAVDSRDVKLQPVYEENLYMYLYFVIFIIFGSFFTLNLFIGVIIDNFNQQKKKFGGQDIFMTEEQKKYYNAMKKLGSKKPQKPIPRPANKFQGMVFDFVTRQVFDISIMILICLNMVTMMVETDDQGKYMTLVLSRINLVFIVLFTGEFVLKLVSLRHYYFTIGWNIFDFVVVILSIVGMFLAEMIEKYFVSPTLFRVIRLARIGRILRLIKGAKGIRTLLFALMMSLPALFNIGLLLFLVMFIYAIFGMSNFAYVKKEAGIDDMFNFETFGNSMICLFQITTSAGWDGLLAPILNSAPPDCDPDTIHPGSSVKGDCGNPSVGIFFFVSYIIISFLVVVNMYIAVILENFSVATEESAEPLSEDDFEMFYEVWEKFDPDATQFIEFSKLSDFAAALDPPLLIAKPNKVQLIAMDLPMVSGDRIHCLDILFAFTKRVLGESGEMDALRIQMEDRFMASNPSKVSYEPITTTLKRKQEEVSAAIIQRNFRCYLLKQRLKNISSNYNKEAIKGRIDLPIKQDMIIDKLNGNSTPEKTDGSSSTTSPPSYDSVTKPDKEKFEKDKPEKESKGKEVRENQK

For the compound `Cl.NC(=O)[C@@H]1CC[C@H](c2ccc(OCc3ccccc3F)cc2)N1` [RAXATRIGINE HYDROCHLORIDE], the half-life (in general, the time needed for the level to fall by half in the phase considered) in data set [1] is 5 h. Besides, the Vd in data set [2] was 2 L/kg. Further, the bioavailability (usually dose-corrected exposure relative to a reference, in per cent) turned out to be 57% in data set [3] and 43% in data set [7]. Further, the outcome in the data set with Rattus norvegicus [4] and with Rattus norvegicus [6] was Active. Further, the ED50 (as a rule, the dose that gives a 50% effect, or the effect in half of the subjects) in the data set on Rattus norvegicus [5] is 0.91 mg/kg. The half-inhibitory concentration (IC50) (usually the concentration needed to halve the response being measured) in [8] was 63.1 µM; against Cytochrome P450 2A6, above 100 µM; against Cytochrome P450 2B6, 31 µM; in data set [12] it was 0.00398 µM. Also, the solubility (usually the concentration that dissolves in the medium under given conditions) in [9] was 16.3 mg/mL; in data set [10], 6.9 mg/mL. Also, the inhibition constant Ki (usually the equilibrium dissociation constant of an inhibitor or competing ligand from its target) in data set [11] was above 10 µM.
